# Data from ChEMBL document CHEMBL4118263, “Synthesis, structure-activity relationship and molecular docking studies of 3-O-flavonol glycosides as cholinesterase inhibitors” (Bioorg Med Chem, 2018).
# Experiments:
# Acetylcholinesterase = Acetylcholinesterase (Electrophorus electricus, UniProt O42275); assay: Inhibition of electric eel AChE using acetylthiocholine iodide as substrate pretreated for 10 mins followed by substrate addition measured after 20 mins by Ellman's method
# Cholinesterase = Cholinesterase (Equus caballus, UniProt P81908); assay: Inhibition of horse serum BChE using butyrylthiocholine iodide as substrate pretreated for 10 mins followed by substrate addition measured after 20 mins by Ellman's method
# Procedure, shortened: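 Horse serum BChE was preincubated 10 min with test sample (20, 40, 60, 80, 100 μM). Butyrylthiocholine chloride (0.2 mM) was then added with DTNB (0.5 mM) in phosphate buffer pH 8 and incubated 20 min at 37 °C. Run in triplicate; IC50 by simple linear regression.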
# Chain of Cholinesterase (P81908 whole entry): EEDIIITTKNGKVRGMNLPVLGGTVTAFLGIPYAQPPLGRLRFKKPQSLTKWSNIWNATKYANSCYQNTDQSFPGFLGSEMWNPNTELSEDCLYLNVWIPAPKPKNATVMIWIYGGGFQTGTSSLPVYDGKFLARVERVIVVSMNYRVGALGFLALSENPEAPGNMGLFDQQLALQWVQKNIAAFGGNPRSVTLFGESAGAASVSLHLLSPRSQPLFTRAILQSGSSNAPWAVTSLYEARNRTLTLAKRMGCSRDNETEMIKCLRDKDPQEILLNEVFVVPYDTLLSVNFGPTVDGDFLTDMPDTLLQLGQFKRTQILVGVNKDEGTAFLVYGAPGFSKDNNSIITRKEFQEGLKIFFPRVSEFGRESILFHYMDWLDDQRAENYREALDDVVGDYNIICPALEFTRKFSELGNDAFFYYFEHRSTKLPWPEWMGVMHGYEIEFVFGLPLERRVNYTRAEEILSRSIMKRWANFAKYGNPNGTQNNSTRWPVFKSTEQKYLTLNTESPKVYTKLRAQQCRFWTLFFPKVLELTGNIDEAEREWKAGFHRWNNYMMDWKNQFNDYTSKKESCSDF
# Chain of Acetylcholinesterase (O42275 whole entry): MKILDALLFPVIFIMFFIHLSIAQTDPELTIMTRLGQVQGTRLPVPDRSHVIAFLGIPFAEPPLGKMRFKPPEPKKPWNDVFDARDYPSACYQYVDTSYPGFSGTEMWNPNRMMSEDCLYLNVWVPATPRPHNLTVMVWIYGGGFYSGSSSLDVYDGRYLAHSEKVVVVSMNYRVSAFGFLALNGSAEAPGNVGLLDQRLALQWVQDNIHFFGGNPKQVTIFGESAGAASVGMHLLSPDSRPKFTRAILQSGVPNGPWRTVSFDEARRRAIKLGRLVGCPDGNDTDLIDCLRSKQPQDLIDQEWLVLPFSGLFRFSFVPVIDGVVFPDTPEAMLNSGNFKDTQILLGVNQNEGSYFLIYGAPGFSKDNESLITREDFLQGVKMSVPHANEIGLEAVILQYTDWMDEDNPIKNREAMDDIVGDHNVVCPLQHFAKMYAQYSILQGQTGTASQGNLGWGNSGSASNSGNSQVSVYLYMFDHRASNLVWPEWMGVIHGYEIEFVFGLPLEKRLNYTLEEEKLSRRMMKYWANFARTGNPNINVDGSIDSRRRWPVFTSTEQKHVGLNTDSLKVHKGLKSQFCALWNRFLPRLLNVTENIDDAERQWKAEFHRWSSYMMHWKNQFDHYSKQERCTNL
Compound,IC50 (Acetylcholinesterase),IC50 (Cholinesterase)
COc1ccc(-c2oc3ccccc3c(=O)c2O[C@@H]2O[C@H](COC(C)=O)[C@@H](OC(C)=O)[C@H](OC(C)=O)[C@H]2OC(C)=O)cc1,20.7 µM,26 µM
CC(=O)OC[C@H]1O[C@@H](Oc2c(-c3ccc(CC(C)C)cc3)oc3ccccc3c2=O)[C@H](OC(C)=O)[C@@H](OC(C)=O)[C@@H]1OC(C)=O,2.05 µM,5.42 µM
CC(=O)OC[C@H]1O[C@@H](Oc2c(-c3cccs3)oc3ccccc3c2=O)[C@H](OC(C)=O)[C@@H](OC(C)=O)[C@@H]1OC(C)=O,18.5 µM,25.5 µM
CC(=O)OC[C@H]1O[C@@H](Oc2c(-c3ccc(Br)cc3)oc3cc(C)ccc3c2=O)[C@H](OC(C)=O)[C@@H](OC(C)=O)[C@@H]1OC(C)=O,22.4 µM,30.6 µM
CC(=O)OC[C@H]1O[C@@H](Oc2c(-c3ccccc3C(=O)O)oc3ccccc3c2=O)[C@H](OC(C)=O)[C@@H](OC(C)=O)[C@@H]1OC(C)=O,34 µM,48.4 µM
CC(=O)Nc1ccc(-c2oc3ccccc3c(=O)c2O[C@@H]2O[C@H](COC(C)=O)[C@@H](OC(C)=O)[C@H](OC(C)=O)[C@H]2OC(C)=O)cc1,38.7 µM,39.7 µM
CC(=O)OC[C@H]1O[C@@H](Oc2c(-c3ccc(Br)cc3)oc3ccccc3c2=O)[C@H](OC(C)=O)[C@@H](OC(C)=O)[C@@H]1OC(C)=O,10.2 µM,3.12 µM
CC(=O)OC[C@H]1O[C@@H](Oc2c(-c3ccccc3)oc3ccccc3c2=O)[C@H](OC(C)=O)[C@@H](OC(C)=O)[C@@H]1OC(C)=O,103 µM,45.9 µM
CC(=O)OC[C@H]1O[C@@H](Oc2c(-c3cccc4ccccc34)oc3ccccc3c2=O)[C@H](OC(C)=O)[C@@H](OC(C)=O)[C@@H]1OC(C)=O,36.4 µM,18.7 µM
CC(=O)OC[C@H]1O[C@@H](Oc2c(-c3ccc(F)cc3)oc3ccccc3c2=O)[C@H](OC(C)=O)[C@@H](OC(C)=O)[C@@H]1OC(C)=O,29.2 µM,49.8 µM
